Measured values of several laboratories.
Each line is one published result; the experiments were not run side by side.
Target: Insulin-like growth factor 1 receptor (IGF1R, Homo sapiens, UniProt P08069)

The remaining binding of `Cc1nn(C)cc1-c1nc2c(N3CCN(Cc4ccc(Cl)cc4)CC3)c(Cl)cnc2[nH]1` is reported as 100% (binding, competition with immobilised ligand; 1 µM).
The remaining binding of `Nc1ncc(-c2nc(N3CCOCC3)nc(N3CCOCC3)n2)c(C(F)F)n1` is reported as 78% (cell-free assay, competition with immobilised ligand; 10 µM).
`COc1ncccc1-c1cnn2ccc(N3CCN(C(=O)OC(C)C)CC3)nc12` has a remaining binding of 100% (binding, competition with immobilised ligand; 1 µM).
For `C#Cc1n[nH]c2c(-c3cn([C@@H](C)c4ccccc4)c(=O)[nH]c3=O)cc(F)cc12`, the inhibition was 7.8% (enzyme activity, inhibitor; 0.1 µM).
`Cn1cncc1[C@](O)(COc1ccc(C#N)cc1-c1ccc(OC(F)(F)F)cc1)c1ccc(C#N)cc1` gave a remaining binding of 92% (cell-free assay, competition with immobilised ligand; 1 µM).
The remaining activity of `CC(C)(C)c1cc(C=C(C#N)C#N)cc(Br)c1O` is reported as 96.6% (enzyme activity, inhibitor; 0.5 µM).
`Cn1cc(-c2cc(F)cc(N3CCn4c(cc5c4CCCC5)C3=O)c2CO)cc(Nc2ccc(N3CCN(C4COC4)CC3)cn2)c1=O` gave an inhibition of 4% (enzyme activity, inhibitor; 0.1 µM).
The remaining signal of `O=c1[nH]c2ccccc2n1C1CCN(Cc2ccc(-c3[nH]c4cc5ncnc5cc4nc3-c3ccccc3)cc2)CC1` is reported as 91.2% (cell-free assay; 0.5 µM).
With `Cn1cc(-c2cccc(N3CCc4c(sc5c4CC(C)(C)C5)C3=O)c2CO)cc(Nc2ccncn2)c1=O` the inhibition was 3% (enzyme activity, inhibitor; 1 µM).
The inhibition of `C#Cc1n[nH]c2c(-c3cn([C@@H](C)c4ccccn4)c(=O)[nH]c3=O)cc(F)cc12` is reported as 8.7% (enzyme activity, inhibitor; 0.1 µM).
